Legend:
Mus musculus [1] = assay: Minimum effective dose that show activity against P-388 murine leukemia cells in CDF1 female mice, after intraperitoneal administration (optimal dose is 6.4 mg/kg); format: functional; conditions: P388, ip, read-out: MED
Summary of the method: (§1)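 10⁶ P-388 ascites cells implanted ip in CDF₁ female mice. Six mice per dose, 10 saline-injected controls, and a concurrent mitomycin C reference group. %T/C = median survival time of treated/control × 100. MED is the lowest dose giving %T/C > 125. Therapeutic ratio = optimal dose/MED.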

Mus musculus [2] = assay: Antitumor activity against P-388 murine leukemia cells in CDF1 female mice after intraperitoneal administration at the specified optimal dose of 6.4 mg/kg; format: functional
[3] = Therapeutic ratio is expressed as ratio of optimal dose and minimum effective dose; format: ADME; conditions: mouse; read-out: TR; summary of the method: as §1
Mus musculus [4] = assay: Minimum effective dose that show activity against P-388 murine leukemia cells in CDF1 female mice, after intraperitoneal administration (optimal dose is 3.2 mg/kg); format: functional; conditions: P388, ip, read-out: MED; summary of the method: as §1
Mus musculus [5] = assay: Antitumor activity against P-388 murine leukemia cells in CDF1 female mice after intraperitoneal administration at the specified optimal dose of 3.2 mg/kg; format: functional
Mus musculus [6] = assay: Minimum effective dose that show activity against P-388 murine leukemia cells in CDF1 female mice, after intraperitoneal administration (optimal dose is 25.6 mg/kg); format: functional; conditions: P388, ip, read-out: MED; summary of the method: as §1
Mus musculus [7] = assay: Antitumor activity against P-388 murine leukemia cells in CDF1 female mice after intraperitoneal administration at the specified optimal dose of 25.6 mg/kg; format: functional
Mus musculus [8] = assay: Minimum effective dose that show activity against P-388 murine leukemia cells in CDF1 female mice, after intraperitoneal administration (optimal dose is 12.8 mg/kg); format: functional; conditions: P388, ip, read-out: MED; summary of the method: as §1
Mus musculus [9] = assay: Antitumor activity against P-388 murine leukemia cells in CDF1 female mice after intraperitoneal administration at the specified optimal dose of 12.8 mg/kg; format: functional
Mus musculus [10] = species on record: Mus musculus; assay: Degree of leukopenia produced by compound is assessed form Percent change in white cells on days 5; format: functional
Summary of the method: (§2)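 BDG₁ male mice received a single ip dose on day 0. The dose series topped out at the LD₅₀ level, or at twice the optimal dose for some agents. Total white blood cell count was taken on days 3, 5 and 7 and expressed as % change from untreated controls. Significance was set at p ≤ 0.05 or p ≤ 0.01.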

Mus musculus [11] = species on record: Mus musculus; assay: Half-wave potential produced by the compound at their optimal dose; format: functional; design: unit not given here
Mus musculus [12] = assay: Effect of compound on total white blood cell count in BDG1 male mice, after intraperitoneal administration at a dose of 12.8 mg/kg on day 3; format: functional; summary of the method: as §2
Mus musculus [13] = assay: Effect of compound on total white blood cell count in BDG1 male mice, after intraperitoneal administration at a dose of 12.8 mg/kg on day 5; format: functional; summary of the method: as §2
Mus musculus [14] = assay: Effect of compound on total white blood cell count in BDG1 male mice, after intraperitoneal administration at a dose 6.4 mg/kg on day 7; format: functional; summary of the method: as §2
Mus musculus [15] = assay: Effect of compound on total white blood cell count in BDG1 male mice, after intraperitoneal administration at a dose of 25.6 mg/kg on day 3 (highest dose was twice the optimal dose); format: functional
Mus musculus [16] = assay: Effect of compound on total white blood cell count in BDG1 male mice, after intraperitoneal administration at a dose of 6.4 mg/kg on day 5; format: functional
Summary of the method: (§3)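 Single ip dose given on day 0 to BDG₁ male mice. Total white blood cell count measured on days 3, 5 and 7, expressed as % change from control. Highest dose was at the LD₅₀, or at twice the optimal dose where so footnoted. Significance reported at p ≤ 0.05 and p ≤ 0.01. D marks death of one or more mice.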

Mus musculus [17] = assay: Effect of compound on total white blood cell count in BDG1 male mice, after intraperitoneal administration at a dose of 6.4 mg/kg on day 3; format: functional; summary of the method: as §3
Mus musculus [18] = assay: Effect of compound on total white blood cell count in BDG1 male mice, after intraperitoneal administration at a dose of 45 mg/kg on day 7; format: functional; summary of the method: as §3
Mus musculus [19] = assay: Effect of compound on total white blood cell count in BDG1 male mice, after intraperitoneal administration at a dose of 33.8 mg/kg on day 3; format: functional
Summary of the method: (§4)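 Single ip dose given on day 0 to BDG1 male mice over a descending dose series. Total white blood cell count is expressed as % change from untreated control on days 3, 5 and 7. Significance is flagged at p ≤ 0.05 and p ≤ 0.01.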

Mus musculus [20] = assay: Effect of compound on total white blood cell count in BDG1 male mice, after intraperitoneal administration at a dose of 33.8 mg/kg on day 5; format: functional; summary of the method: as §4
Mus musculus [21] = assay: Effect of compound on total white blood cell count in BDG1 male mice, after intraperitoneal administration at a dose of 33.8 mg/kg on day 7; format: functional; summary of the method: as §4
Mus musculus [22] = assay: Effect of compound on total white blood cell count in BDG1 male mice, after intraperitoneal administration at a dose of 45 mg/kg on day 3; format: functional; summary of the method: as §3
Mus musculus [23] = assay: Effect of compound on total white blood cell count in BDG1 male mice, after intraperitoneal administration at a dose of 45 mg/kg on day 5; format: functional; summary of the method: as §3
Mus musculus [24] = assay: Effect of compound on total white blood cell count in BDG1 male mice, after intraperitoneal administration at a dose of 25.3 mg/kg on day 3; format: functional; summary of the method: as §4
Mus musculus [25] = assay: Effect of compound on total white blood cell count in BDG1 male mice, after intraperitoneal administration at a dose of 25.3 mg/kg on day 5; format: functional; summary of the method: as §4
Mus musculus [26] = assay: Effect of compound on total white blood cell count in BDG1 male mice, after intraperitoneal administration at a dose of 25.3 mg/kg on day 7; format: functional; summary of the method: as §4
Mus musculus [27] = assay: Number of tumored survivors, 45 days after administration of compound at a dose of 12 mg/kg/day in mice; format: functional
Mus musculus [28] = assay: Number of tumored survivors, 45 days after administration of compound at a dose of 24 mg/kg/day in mice; format: functional
Mus musculus [29] = assay: Activity of compound dose of 1.5 mg/kg/day against Murine B-16 Melanocarcinoma in mice; format: functional
Mus musculus [30] = assay: Activity of compound dose of 12 mg/kg/day against Murine B-16 Melanocarcinoma in mice; format: functional
Mus musculus [31] = assay: Activity of compound dose of 24 mg/kg/day against Murine B-16 Melanocarcinoma in mice; format: functional
Mus musculus [32] = assay: Activity of compound dose of 3 mg/kg/day against Murine B-16 Melanocarcinoma in mice; format: functional
Mus musculus [33] = assay: Activity of compound dose of 6 mg/kg/day against Murine B-16 Melanocarcinoma in mice; format: functional
Mus musculus [34] = assay: Number of cured survivors, 45 days after administration of compound at a dose of 12 mg/kg/day in mice; format: functional
Mus musculus [35] = assay: Number of cured survivors, 45 days after administration of compound at a dose of 24 mg/kg/day in mice; format: functional
Mus musculus [36] = assay: Effect of compound on total white blood cell count in BDG1 male mice, after intraperitoneal administration at a dose of 90.5 mg/kg on day 3; format: functional
Mus musculus [37] = assay: Effect of compound on total white blood cell count in BDG1 male mice, after intraperitoneal administration at a dose of 90.5 mg/kg on day 5; format: functional
Mus musculus [38] = assay: Effect of compound on total white blood cell count in BDG1 male mice, after intraperitoneal administration at a dose of 67.9 mg/kg on day 3; format: functional; summary of the method: as §3

SMILES | selectivity ratio [3] | minimal effective dose (Mus musculus [6]) [mg/kg] | T/C (Mus musculus [7]) [%] | minimal effective dose (Mus musculus [8]) [mg/kg] | T/C (Mus musculus [9]) [%] | also measured
COC12[C@@H]3N[C@@H]3CN1C1=C(C(=O)C(NCC(N)=O)=C(C)C1=O)[C@@H]2COC(N)=O (stereo not given in full) | 16 |  |  |  |  | minimal effective dose (Mus musculus [1]): 0.4 mg/kg; T/C (Mus musculus [2]): 217%
COC1=C(C)C(=O)C2=C(C1=O)[C@H](COC(N)=O)C1(OC)[C@H]3[C@@H](CN21)N3C (stereo not given in full) | 8 |  |  |  |  | minimal effective dose (Mus musculus [4]): 0.4 mg/kg; T/C (Mus musculus [5]): 180%
C=C(Cl)CNC1=C(C)C(=O)C2=C(C1=O)[C@H](COC(N)=O)C1(OC)[C@@H]3N[C@@H]3CN21 (stereo not given in full) | 8 | 3.2 | 178 |  |  | 
C#CCN(C)C1=C(C)C(=O)C2=C(C1=O)[C@H](COC(N)=O)C1(OC)[C@@H]3N[C@@H]3CN21 (stereo not given in full) | 16 |  |  | 0.8 | 210 | 
COC12[C@@H]3N[C@@H]3CN1C1=C(C(=O)C(NCc3cccnc3)=C(C)C1=O)[C@@H]2COC(N)=O (stereo not given in full) | 4 |  |  | 3.2 | 167 | 
COC12[C@@H]3N[C@@H]3CN1C1=C(C(=O)C(NCCc3ccccc3)=C(C)C1=O)[C@@H]2COC(N)=O (stereo not given in full) |  | 1.6 | 194 |  |  | 
C#CC(C)(C)NC1=C(C)C(=O)C2=C(C1=O)[C@H](COC(N)=O)C1(OC)[C@@H]3N[C@@H]3CN21 (stereo not given in full) | 16 | 1.6 | 178 |  |  | 
COC12[C@@H](COC(N)=O)c3c(O)c(N=C4C=CC(=O)C=C4)c(C)c(O)c3N1C[C@@H]1[C@H]2N1C (stereo not given in full) | 4 |  |  |  |  | minimal effective dose (Mus musculus [1]): 1.6 mg/kg; T/C (Mus musculus [2]): 137%
COC12[C@@H]3N[C@@H]3CN1C1=C(C(=O)C(NCCCO)=C(C)C1=O)[C@@H]2COC(N)=O (stereo not given in full) | 8 | 3.2 | 244 |  |  | Change (Mus musculus [10]): -43%; E1/2 (Mus musculus [11]): -0.42
COC12[C@@H]3N[C@@H]3CN1C1=C(C(=O)C(NCc3ccc(S(N)(=O)=O)cc3)=C(C)C1=O)[C@@H]2COC(N)=O (stereo not given in full) | 4 | 6.4 | 150 |  |  | 
C=CCNC1=C(C)C(=O)C2=C(C1=O)[C@H](COC(N)=O)C1(OC)[C@H]3[C@@H](CN21)N3C (stereo not given in full) | 4 |  |  | 3.2 | 189 | 
COC(=O)CNC1=C(C)C(=O)C2=C(C1=O)[C@H](COC(N)=O)C1(OC)[C@@H]3N[C@@H]3CN21 (stereo not given in full) | 32 |  |  |  | 300 | Change (Mus musculus [12]): -55%; Change (Mus musculus [13]): -68%; Change (Mus musculus [14]): -21%; Change (Mus musculus [15]): -65%; Change (Mus musculus [16]): -55%; Change (Mus musculus [17]): -39%
COC12[C@@H]3N[C@@H]3CN1C1=C(C(=O)C(NCC3CCCO3)=C(C)C1=O)[C@@H]2COC(N)=O (stereo not given in full) | 64 | 0.4 | 289 |  |  | Change (Mus musculus [10]): -54%; E1/2 (Mus musculus [11]): -0.41; Change (Mus musculus [18]): -25%; Change (Mus musculus [19]): -58%; Change (Mus musculus [20]): -62%; Change (Mus musculus [21]): -13%; Change (Mus musculus [22]): -76%; Change (Mus musculus [23]): -72%; Change (Mus musculus [24]): -44%; Change (Mus musculus [25]): -54%; Change (Mus musculus [26]): -19%; Survivors (Mus musculus [27]): 1; Survivors (Mus musculus [28]): 3; T/C (Mus musculus [29]): 146%; T/C (Mus musculus [30]): 240%; T/C (Mus musculus [31]): 326%; T/C (Mus musculus [32]): 173%; T/C (Mus musculus [33]): 179%; Survivors (Mus musculus [34]): 1; Survivors (Mus musculus [35]): 4
COC12[C@@H](COC(N)=O)C3=C(C(=O)C(C)=C(NC4CC4)C3=O)N1C[C@@H]1[C@H]2N1C (stereo not given in full) | 2 |  |  |  | 167 | 
COC12[C@@H](COC(N)=O)C3=C(C(=O)C(C)=C(NCc4ccco4)C3=O)N1C[C@@H]1[C@H]2N1C (stereo not given in full) | 16 | 1.6 | 261 |  |  | 
COC12[C@@H](COC(N)=O)C3=C(C(=O)C(C)=C(NCCCO)C3=O)N1C[C@@H]1[C@H]2N1C (stereo not given in full) | 16 | 1.6 | 239 |  |  | Change (Mus musculus [36]): -78%; Change (Mus musculus [37]): -72%; Change (Mus musculus [38]): -85%
COC12[C@@H]3N[C@@H]3CN1C1=C(C(=O)C(NCc3ccccc3)=C(C)C1=O)[C@@H]2COC(N)=O (stereo not given in full) | 8 |  |  | 1.6 | 188 | 
COC12[C@@H]3N[C@@H]3CN1C1=C(C(=O)C(NCCCCl)=C(C)C1=O)[C@@H]2COC(N)=O (stereo not given in full) | 2 |  |  | 6.4 | 140 | 
CO[C@@]12[C@H](COC(N)=O)C3=C(C(=O)C(C)=C(N)C3=O)N1C[C@H]1[C@@H]2N1C (stereo not given in full) [PORFIROMYCIN] | 16 |  |  | 0.8 | 225 | 

— ChEMBL document CHEMBL1121685, “Development of new mitomycin C and porfiromycin analogues” (J Med Chem, 1981)
